Article PMC4176526 (Bioorganic & medicinal chemistry letters, 2014)

Target: Myc-tagged Akt1 (Homo sapiens, UniProt P31749)
Assay type: biochemical
Conditions: at 5 µM, immunoblot
How it was run: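 HEK293 cells transfected with Myc-tagged Akt1; the kinase was immunoprecipitated with anti-Myc antibody. The immobilized enzyme was incubated with a GSK3β fusion protein substrate, with or without test compound. Phospho-GSK3β was detected by immunoblot, and an approximate IC50 was estimated from the blots.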

Sequence of Myc-tagged Akt1 (P31749 whole entry): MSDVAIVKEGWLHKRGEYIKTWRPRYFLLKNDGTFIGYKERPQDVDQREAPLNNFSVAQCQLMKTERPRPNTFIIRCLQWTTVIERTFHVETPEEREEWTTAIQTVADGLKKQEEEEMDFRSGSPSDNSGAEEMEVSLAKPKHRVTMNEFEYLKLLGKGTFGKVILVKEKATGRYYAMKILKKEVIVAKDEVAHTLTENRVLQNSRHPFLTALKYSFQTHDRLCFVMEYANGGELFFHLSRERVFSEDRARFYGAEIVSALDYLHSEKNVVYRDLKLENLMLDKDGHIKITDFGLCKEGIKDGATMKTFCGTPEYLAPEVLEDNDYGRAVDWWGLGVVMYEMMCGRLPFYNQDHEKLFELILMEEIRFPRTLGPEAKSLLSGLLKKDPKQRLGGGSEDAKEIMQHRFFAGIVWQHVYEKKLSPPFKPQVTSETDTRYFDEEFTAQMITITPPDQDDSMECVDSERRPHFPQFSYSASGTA

## NC1(c2ccc(-c3nc4ccn5c(=O)[nH]nc5c4cc3-c3ccccc3)cc2)CCC1 [MK2206]
  phosphorylation of GSK3β: completely blocks
